TRPN1 ag: agonists of zebrafish TRPN1 channel. activation, % at 3 µM. HEK293 zebrafish TRPN1-YFP, Fluo-8 calcium fluorescence; 100% = response to 87 µM carbachol. actives 0.18% (n = 220,000);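 active means activation above its plate's cutoff, the mean activation of test wells on that plate plus 3 SD, cut at about 19% in these data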;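 further: 0% = DMSO alone and 100% = 87 µM carbachol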
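Material: zebrafish TRPN1-YFP in HEK293 cells; Doses: single test compound dose, 3 µM nominal, 0.3% DMSO; Timing: dye loading 1 h at 37 °C, then 30 min room temperature; Technique: intracellular calcium fluorescence with Fluo-8; Benchmarks: high carbachol 87 µM, low DMSO alone.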
CHO parental Ca: counter-screen: ATP calcium response change in parental CHO cells; actives 0.63% (n = 330,000); inhibition, % at 5.6 µM; parental CHO-K1, ATP-induced calcium, Fluo-8 fluorescence;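 active means inhibition above that plate's mean sample inhibition plus 3 SD, cut at about 26% in these data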;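 further: 0% = ATP-challenged DMSO wells and 100% = DMSO wells without ATP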
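material = parental CHO cells | also added = ATP as calcium-mobilizing challenge | dosing = single point at 5.6 µM | detection = intracellular calcium via Fluo-8 no-wash fluorescent dye | read-out = % inhibition | benchmarks = low control ATP plus DMSO, high control DMSO only | repeats = one well per compound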
OX1R antag-1: OX1R (human) antagonism. O43613. OX1R-expressing cells, FRET antagonist read-out. actives 1.8% (n = 330,000). inhibition, % at 6.6 µM; in the data active means inhibition mostly above about 38%, no sharp cut-off; inactive means mostly below about 40%;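 further: 0% = agonist challenge alone and 100% = reference antagonist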
Target sequence (O43613 whole entry, looked up): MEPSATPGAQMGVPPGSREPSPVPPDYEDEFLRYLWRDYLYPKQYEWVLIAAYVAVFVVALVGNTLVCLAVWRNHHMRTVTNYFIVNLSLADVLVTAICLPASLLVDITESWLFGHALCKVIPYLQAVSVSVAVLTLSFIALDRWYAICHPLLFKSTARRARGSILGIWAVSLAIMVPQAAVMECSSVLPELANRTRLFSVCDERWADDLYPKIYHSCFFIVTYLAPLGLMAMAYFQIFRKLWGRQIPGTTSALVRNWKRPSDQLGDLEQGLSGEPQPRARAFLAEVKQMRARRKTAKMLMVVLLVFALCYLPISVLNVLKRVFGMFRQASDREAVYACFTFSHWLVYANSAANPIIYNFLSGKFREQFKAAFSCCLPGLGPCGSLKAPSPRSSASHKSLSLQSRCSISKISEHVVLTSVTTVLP
TRPML3 agonist: agonists of human TRPML3 channel; Q8TDD5; HEK293 TRPML3-YFP, Fluo-8 calcium fluorescence; 100% = the carbachol control signal; activation, % at 3 µM; actives 0.29% (n = 220,000); AID 1448;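 active means activation above its plate's cutoff, the mean activation of the plate's test wells plus 3 SD, cut at about 12% in these data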;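 further: 0% = DMSO only wells and 100% = carbachol wells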
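system = HEK293 cells stably carrying human TRPML3-YFP | doses = one concentration, 3 µM nominal, 0.3% DMSO | timing = dye loading 1 h 37 °C then 30 min ambient, 125 s read | detection = Fluo-8 calcium dye fluorescence, ex 470-495, em 515-575 nm | benchmarks = high control carbachol 87 µM, low control DMSO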
OX1R antag-2: antagonists of human orexin 1 receptor; O43613; CHO/OX1R cells, Fluo-8 calcium fluorescence, orexin A; AID 434989; inhibition, % at 5 µM; actives 0.43% (n = 330,000);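 active means inhibition above its plate's threshold, mean inhibition of all tested compounds on the plate plus 3 SD, cut at about 37% in these data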;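 further: 0% = orexin A challenge wells and 100% = SB-334867-A antagonist wells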
Starred values were filed as active, the others as inactive; / = no result shown. Only some compounds are listed: those with a hit (about 2.5% of all), similar ones and a draw of the others.

SMILES	TRPN1 ag	CHO parental Ca	OX1R antag-1	TRPML3 agonist	OX1R antag-2
COc1ccccc1NC(=O)CSc1nc2ccccc2c(=O)n1C	/	50*	48*	/	21
COC(=O)c1cc(OC)c(OC)cc1NC(=O)c1oc2ccccc2c1C	1	/	/	1	/
O=c1cc(-c2ccccc2Cl)oc2c(NS(=O)(=O)c3ccccc3C(F)(F)F)ccc(O)c12	/	-23	37	/	-8
O=[N+]([O-])c1cccc(NC(=S)NCCc2ccccc2)c1	12	17	53*	5	-20
NC(=O)C1CCN(c2nc3ccccc3nc2NS(=O)(=O)c2ccc(Br)cc2)CC1	/	-17	8	/	-28
O=[N+]([O-])c1cc(C=Nc2ccc3ccccc3c2)ccc1Br	1	-9	64*	0	0
O=C1c2cccc3c([N+](=O)[O-])ccc(c23)C(=O)N1O	/	-2	21	/	-14
COc1ccc2c(=O)c(-c3nc(C)cs3)coc2c1	5	-17	24	0	-19
CCc1nc(SCC(=O)N2CCCc3ccccc32)c2oc3ccccc3c2n1	0	-11	48*	0	-6
Cc1ccc(NC(=O)/C(=C\c2cccc([N+](=O)[O-])c2)NC(=O)c2cccs2)cc1	0	-1	52*	0	7
O=C(N/N=C/c1cccs1)c1cc(-c2ccc(Cl)s2)[nH]n1	/	-4	59*	/	9
COc1ccc(S(=O)(=O)Cc2ccc(C(=O)N3CCN(c4cccc(C)c4C)CC3)o2)cc1	-1	48*	11	0	7
COc1ccc(CCNC(=O)CC2SC(=NCc3ccccc3)NC2=O)cc1 (stereo not given)	1	-13	25	0	-24
Cc1cc(=O)[nH]c(SCC(=O)Nc2ccccc2C)n1	20*	3	19	1	-1
Cc1csc(NC(=O)c2cc[n+]([O-])cc2)n1	2	-6	7	0	-17
CC(C)(C)NC(=O)C(c1ccccn1)N(C(=O)C1CSC(=O)C1)c1cccc(F)c1 (stereo not given)	0	-21	3	1	-18
CC(C)c1cc(=O)oc2c3c4c(cc12)CCCN4CCC3	0	-21	37	0	-19
CCCCC(OC(=O)c1ccco1)C(=O)NCc1ccc(C)cc1 (stereo not given)	/	-10	2	/	-19
COc1ccccc1CN(Cc1cc2cc(C)ccc2[nH]c1=O)Cc1nnnn1Cc1ccco1	0	-21	72*	1	4
COC(=O)CS(=O)(=O)c1ccc(C)cc1	2	-18	1	1	-3
CCN1/C(=C/c2ccc3cc(C)ccc3[n+]2CC)Sc2ccc3sccc3c21	/	48*	27	/	29
Cc1ccc(Cl)cc1N1CCN(C(=O)c2ccc(NS(=O)(=O)c3c(C)noc3C)cc2)CC1	0	44*	41	-1	26
O=C1c2cccc3cccc(c23)C(=O)N1c1ccc2ncccc2c1	-1	1	49	1	-2
CCc1ccc(N(CC(=O)NCC2CCCO2)C(=O)CCC(=O)Nc2nccs2)cc1 (stereo not given)	/	-8	6	/	-15
Cc1ccccc1OCC(O)Cn1c(=N)n(Cc2ccccc2)c2ccccc21 (stereo not given)	-1	39*	-6	0	29
SMILES	TRPN1 ag	CHO parental Ca	OX1R antag-1	TRPML3 agonist	OX1R antag-2
N#C/C(=C/c1ccc(Sc2nc3ccccc3[nH]2)o1)c1cccc(F)c1	0	-3	59*	-1	7
Cc1cc(C(=O)Nc2ccccc2C(=O)O)ccc1NC(=O)COc1cccc(C)c1C	/	-7	6	/	-7
COc1cccc(/C=N/NC(=O)c2cnn(-c3ccccc3)c2N)c1	1	-28	8	0	-31
Cc1[nH]c2ccccc2c1CCNC(=O)c1ccc2c(c1[N+](=O)[O-])C(=O)c1ccccc1C2=O	-1	-6	71*	-1	-8
OCc1c(OCc2cccc(F)c2)ccc2ccccc12	/	-9	-2	/	-12
COc1ccccc1CCNC(=O)C(=O)NCC1CCCN1S(=O)(=O)c1ccccc1 (stereo not given)	/	-33	49*	/	20
CC(=O)c1c(C)[nH]c(C(=O)Nc2cccc(C(F)(F)F)c2)c1C	/	37*	70*	/	45*
CCc1nc(SCC(=O)NC2CCCC2)c2oc3ccccc3c2n1	/	-1	5	/	-25
COC(=O)c1ccc(C)c(NC(=O)c2c(-c3ccccc3)noc2C)c1	-1	-12	38*	0	10
O=C(c1ccco1)N1CCN(Cc2cc(=O)c(OCc3ccc([N+](=O)[O-])cc3)co2)CC1	/	-5	39*	/	-12
C=C1CCN(c2ccc(C(=O)O)cc2[N+](=O)[O-])CC1	/	-6	70*	/	-15
O=C(O)CCNc1cc(N2CCN(C(=O)c3ccco3)CC2)c2noc3c2c1C(=O)c1ccccc1-3	/	-2	76*	/	-25
COc1ccccc1NC(=O)Cc1nnc(SCC(=O)NC2CCCCC2C)n1C (stereo not given)	/	-4	17	/	-14
COc1ccc(CCNc2ncnc3c2oc2ccccc23)cc1OC	10	79*	78*	4	60*
Cc1ccc(OCCNC(=O)c2cccc(S(=O)(=O)N3CCN(C)CC3)c2)cc1	/	-18	2	/	-22
O=C(COc1ccc2c(-c3ccccc3)cc(=O)oc2c1)NCCN1CCOCC1	/	-5	8	/	1
COc1ccc(S(=O)(=O)NCCC(=O)N2CCCC2)cc1N(C)S(C)(=O)=O	/	14	17	/	2
COc1cc(/C=C/C(=O)OCC(=O)Nc2ccc([N+](=O)[O-])cc2)ccc1O	13	30	6	5	21
Cc1cc(C)nc(NC(=O)CSc2nc3cc(Cl)ccc3s2)n1	0	-5	3	1	-6
O=S(=O)(c1ccccc1)N1CCN(c2ccnc3cc(Cl)ccc23)CC1	-2	89*	29	11	38
CCOC(=O)c1cnc(SCc2nc(N)nc(Nc3ccc(F)cc3)n2)nc1N	-1	-17	61*	-1	16
Cc1ccc(C)c(Sc2ccc(NC(=O)CCN3C(=O)NC4(CCCC4)C3=O)cc2)c1	/	63*	11	/	60*
O=C1C=C(N(CCO)Cc2ccccc2)c2ccccc2C1=O	2	/	/	0	/
O=c1c2ccccc2nc2oc3ccccc3n12	/	2	-8	/	-12
O=C(NCCN1CCOCC1)c1ccc(Cl)c([N+](=O)[O-])c1	/	-5	12	/	-8
CCCn1nc(NS(=O)(=O)c2cccc3nonc23)c2cc3ccccc3nc21	/	-10	24	/	-11
O=C(O)c1ccc(N/N=C/c2ccc(-c3cccc(Cl)c3)o2)cc1	0	1	6	0	1
